ChEMBL document CHEMBL1949586, “Conicasterol E, a small heterodimer partner sparing farnesoid X receptor modulator endowed with a pregnane X receptor agonistic activity, from the marine sponge Theonella swinhoei” (J Med Chem, 2012)
The source made the active and inactive calls. The rule behind the calls is not given here.

Columns and labels:
Format in all cases: functional, cell-based
[1] = target: T1, Nuclear receptor subfamily 1 group I member 2 (Homo sapiens, UniProt O75469); assay: Agonist activity at PXR expressed in human HepG2 cells assessed as transactivation […] by luciferase reporter gene assay
T1 sequence (O75469 whole entry): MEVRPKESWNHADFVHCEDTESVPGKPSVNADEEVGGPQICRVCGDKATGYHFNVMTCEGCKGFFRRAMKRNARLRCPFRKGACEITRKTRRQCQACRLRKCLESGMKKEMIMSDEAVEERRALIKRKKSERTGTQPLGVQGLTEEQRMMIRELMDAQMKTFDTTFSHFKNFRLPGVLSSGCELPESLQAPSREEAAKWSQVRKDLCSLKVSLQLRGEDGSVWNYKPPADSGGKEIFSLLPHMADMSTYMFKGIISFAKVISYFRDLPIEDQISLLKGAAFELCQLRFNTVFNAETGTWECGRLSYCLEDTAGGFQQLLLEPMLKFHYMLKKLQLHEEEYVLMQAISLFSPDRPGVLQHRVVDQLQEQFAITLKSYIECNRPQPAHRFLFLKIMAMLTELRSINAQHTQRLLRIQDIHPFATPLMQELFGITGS

[2] = target: T2, Bile acid receptor (Homo sapiens) (UniProt Q96RI1); assay: Antagonist activity at FXR expressed in human HepG2 cells assessed as inhibition of CDCA-mediated transactivation at 10 uM after 48 hrs by luciferase reporter gene assay
T2 sequence (whole entry): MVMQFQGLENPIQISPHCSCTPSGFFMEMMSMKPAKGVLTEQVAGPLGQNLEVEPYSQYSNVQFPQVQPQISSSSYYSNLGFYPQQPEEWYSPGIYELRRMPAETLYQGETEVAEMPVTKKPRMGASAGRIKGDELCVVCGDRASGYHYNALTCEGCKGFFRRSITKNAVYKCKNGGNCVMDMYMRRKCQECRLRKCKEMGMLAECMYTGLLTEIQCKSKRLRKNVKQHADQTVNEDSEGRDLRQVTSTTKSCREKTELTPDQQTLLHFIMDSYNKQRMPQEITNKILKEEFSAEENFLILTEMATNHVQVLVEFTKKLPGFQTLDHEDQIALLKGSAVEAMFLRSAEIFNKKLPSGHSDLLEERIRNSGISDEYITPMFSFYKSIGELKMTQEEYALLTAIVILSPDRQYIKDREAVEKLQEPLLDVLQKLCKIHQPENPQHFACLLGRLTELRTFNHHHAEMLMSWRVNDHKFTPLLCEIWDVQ
In short: (§1)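 Antagonism was tested in the FXR transactivation system: HepG2 cells transfected with FXR, RXR, β-gal and the hsp27 IR1-luciferase reporter. Cells were stimulated 48 h after transfection for 18 h with 10 μM CDCA plus test agent. Luciferase was normalised to β-gal. Four experiments were run.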

[3] = target: T1, Nuclear receptor subfamily 1 group I member 2; assay: Antagonist activity at PXR expressed in human HepG2 cells assessed as inhibition of rifaximin-induced CYP3A4 mRNA expression at 50 uM by RT-PCR analysis; conditions: hepg2, 50 µM
[4] = target: T2, Bile acid receptor (Homo sapiens); assay: Antagonist activity at FXR expressed in human HepG2 cells assessed as inhibition of 6-ECDCA-mediated transactivation at 10 uM after 48 hrs by luciferase reporter gene assay
In short: (§2)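 The FXR/RXR/hsp27-luciferase HepG2 transfection system was used, with test agent co-administered alongside 6-ECDCA. Stimulation was 18 h, starting 48 h after transfection. Luciferase was normalised to β-galactosidase.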

[5] = target: T2, Bile acid receptor (Homo sapiens); assay: Agonist activity at FXR expressed in human HepG2 cells at 50 uM after 48 hrs by luciferase reporter gene based transactivation assay
In short: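 HepG2 cells (5 × 10⁵/well) were transfected using Fugene HD with pSG5-FXR, pSG5-RXR, pCMV-β-gal and the p(hsp27)-TK-LUC reporter (IR1 element). Cells were stimulated 48 h post-transfection for 18 h. Luciferase from lysates was normalised to β-galactosidase activity. Four experiments were run.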

[6] = target: T2, Bile acid receptor (Homo sapiens); assay: Agonist activity at FXR expressed in human HepG2 cells assessed as effect on SHP mRNA level at 10 uM by RT-PCR analysis
In short: (§3)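 HepG2 cells exposed to 10 μM test agent, alone or with 10 μM CDCA. mRNA was measured by SYBR Green real-time PCR with 50 ng template and 0.2 μM of each primer. Cycling was 95 °C 2 min, then 40 cycles of 95/55/72 °C. Reactions ran in triplicate. CT was normalised to GAPDH, and ΔΔCT was taken against untreated cells. Four experiments were run.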

[7] = target: T2, Bile acid receptor (Homo sapiens); assay: Antagonist activity at FXR expressed in human HepG2 cells assessed as inhibition of CDCA-mediated transactivation at 50 uM after 48 hrs by luciferase reporter gene assay; in short: as §1
[8] = target: T2, Bile acid receptor (Homo sapiens); assay: Antagonist activity at FXR expressed in human HepG2 cells assessed as inhibition of 6-ECDCA-mediated transactivation at 50 uM after 48 hrs by luciferase reporter gene assay; in short: as §2
[9] = target: T2, Bile acid receptor (Homo sapiens); assay: Agonist activity at FXR expressed in human HepG2 cells assessed as increase in CYP7A1 mRNA level at 10 uM by RT-PCR analysis relative to control; in short: as §3
[10] = target: T2, Bile acid receptor (Homo sapiens); assay: Agonist activity at FXR expressed in human HepG2 cells assessed as increase in OSTalpha mRNA level at 10 uM by RT-PCR analysis; in short: as §3
[11] = target: T2, Bile acid receptor (Homo sapiens); assay: Agonist activity at FXR expressed in human HepG2 cells assessed as increase in BSEP mRNA level at 10 uM by RT-PCR analysis; in short: as §3

| SMILES | Activity [1] | inhibition [2] | inhibition (INH) [3] | inhibition [4] | Activity [5] | Activity [6] | inhibition [7] | inhibition [8] | fold change (FC) [9] | Activity [10] | Activity [11] |
| --- | --- | --- | --- | --- | --- | --- | --- | --- | --- | --- | --- |
| C=C1[C@@H](O)CC[C@@]2(C)[C@H]1C[C@@H](O)C1=C3[C@H](O)C[C@H]([C@H](C)CC[C@@H](C)C(C)C)[C@@]3(C)CC[C@@H]12 [CONICASTEROL E] | Active | inactive | Not Active | inactive | Active | inactive | inactive | inactive | 2 | Active | Active |
| CO[C@H]1/C=C/O[C@@]2(C)Oc3c(C)c(O)c4c(O)c(c5c(nc6cc(C)ccn65)c4c3C2=O)NC(=O)/C(C)=C\C=C\[C@H](C)[C@H](O)[C@@H](C)[C@@H](O)[C@@H](C)[C@H](OC(C)=O)[C@@H]1C [RIFAXIMIN] | Active | – | – | – | – | – | – | – | – | – | – |
